RGS4 act: RGS4 potentiation or activation. HEK293 M3R/inducible RGS4, carbachol calcium flux Fluo4; stronger effect = lower value. B-score at 10 µM. actives 0.92% (n = 310,000). AID 463111;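 active = B-score of the integrated calcium signal more than 4 SD below the library mean, with starting fluorescence not abnormally high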;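 note: negative B-score means reduced calcium response which marks RGS4 activation or potentiation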
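Detection: kinetic calcium fluorescence imaging with Fluo4-AM dye, 2 µM / Material: HEK293 cells with stable M3R and inducible RGS4 / Schedule: recording 10 s baseline at 1 Hz, 100 s post-agonist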
RGS4 block: human RGS4 inhibition | P49798 | HEK293 M3R/RGS4 inducible, Fluo-4 calcium flux; stronger effect = higher value; triggered by carbachol at its EC20 | B-score at 10 µM | actives 0.45% (n = 310,000) | AID 463165;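 active = B-score, a plate-corrected calcium signal, over three deviations above library mean, with baseline fluorescence within five deviations of library mean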;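 note: RGS4 expression induced by doxycycline in cells with stable M3 receptor; B-score is computed from the integrated fluorescence ratio over baseline after carbachol; higher B-score means a larger calcium signal and so more RGS4 inhibition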
Target sequence (P49798 whole entry, looked up): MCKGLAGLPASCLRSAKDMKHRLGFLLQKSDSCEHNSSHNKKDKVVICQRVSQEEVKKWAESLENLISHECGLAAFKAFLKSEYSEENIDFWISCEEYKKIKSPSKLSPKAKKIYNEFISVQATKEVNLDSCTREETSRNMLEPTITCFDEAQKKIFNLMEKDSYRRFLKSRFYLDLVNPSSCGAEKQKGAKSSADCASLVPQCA
MrgX1 agonist: human MrgX1 receptor agonism, primary screen; Q96LB2; MrgX1-HEK293 cells, Fluo-4 calcium fluorescence, agonist mode; stronger effect = higher value; B-score at 10 µM; actives 0.44% (n = 310,000); AID 588627;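 active = calcium response B-score plate-corrected fluorescence ratio at least 3 library SD, with starting fluorescence B-score inside 5 SD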
Target sequence (Q96LB2 whole entry, looked up): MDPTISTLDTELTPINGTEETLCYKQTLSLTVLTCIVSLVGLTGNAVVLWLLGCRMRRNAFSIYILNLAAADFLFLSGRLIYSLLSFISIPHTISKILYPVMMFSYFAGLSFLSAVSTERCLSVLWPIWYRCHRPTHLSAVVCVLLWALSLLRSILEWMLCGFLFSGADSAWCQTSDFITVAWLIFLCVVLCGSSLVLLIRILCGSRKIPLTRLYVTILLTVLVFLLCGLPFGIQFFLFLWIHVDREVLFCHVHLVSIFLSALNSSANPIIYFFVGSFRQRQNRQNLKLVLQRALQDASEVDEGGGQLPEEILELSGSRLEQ
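Material: MrgX1-expressing HEK293 cells / Dosing: compound as first of three additions / Incubation: overnight seeding, then 1 h dark dye loading / Signal: Fluo-4 NW calcium fluorescence / Evaluation: B-scored fluorescence response ratio / Benchmarks: positive and negative control wells on each plate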
MrgX1 antag: human MrgX1 receptor antagonism, primary screen; Q96LB2; actives 1.3% (n = 310,000); MRGX1-HEK293 calcium flux, Fluo-4, BAM8-22 antagonism; stronger effect = lower value; B-score at 10 µM;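 active = calcium-response B-score plate-corrected more than 3 library SD below zero, starting fluorescence within 5 deviations, no agonist response on first addition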;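 note: peak minus trough fluorescence over baseline after final BAM8-22 challenge near maximal dose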
MrgX1 PAM: allosterically activates human MrgX1 receptor signaling. MrgX1-HEK293, Fluo-4 calcium flux, FDSS; stronger effect = higher value. actives 0.63% (n = 310,000). Q96LB2. B-score at 10 µM;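 active = plate-corrected calcium response at least 3 library SD above typical, normal starting fluorescence, not activating the receptor alone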;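 note: compound read alongside a low EC10 to EC30 dose of BAM8-22 agonist; peak minus trough fluorescence over baseline measured at the second addition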
RGS4 inh valid: validation of RGS4 inhibitors. shares compounds with RGS4 block. HEK293 M3R/RGS4, carbachol calcium Fluo-4 fluorescence; carbachol added at its EC20; 0 = buffer wells, 100 = carbachol control. calcium response, % at 10 µM. actives 65% (n = 1,700). AID 492999;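 active = duplicate-averaged calcium response above the buffer-only control mean plus 5 SD of those controls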;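 note: integrated fluorescence ratio F max minus min over baseline F0; higher response in RGS4-induced cells means RGS4 inhibition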
RGS4 uninduced: checks RGS4 inhibitor effects in non-induced HEK293 M3R cells. shares compounds with RGS4 block. carbachol calcium Fluo-4; submaximal (EC20) carbachol stimulus; buffer wells 0%, carbachol control wells 100%. activity (percent), % at 10 µM. actives 20% (n = 1,900); call rule not given here;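 note: RGS4 induction absent so cells express M3R without RGS4; higher means more calcium signal and flags a non-specific hit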
RGS4 inh ctr2: second counter-screen for RGS4 inhibitors: non-induced cells without carbachol | actives 22% (n = 1,900) | AID 493001 | shares compounds with RGS4 block | calcium response (agonist-mode artifact), % at 10 µM | HEK293 M3R/RGS4 non-induced, Fluo-4 calcium, no carbachol; normalised: buffer wells 0%, carbachol wells 100%;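 active = duplicate-averaged calcium rise in uninduced cells above buffer wells' mean plus 5 SD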
* hit, by the source's call; i = inactive; nt = no result given. Rows were chosen to be rich in hits. Some 3.5% of all compounds tested hit in one or more screens of this group.

SMILES | RGS4 act | RGS4 block | MrgX1 agonist | MrgX1 antag | MrgX1 PAM | RGS4 inh valid | RGS4 uninduced | RGS4 inh ctr2
Oc1c(-c2cc(-c3ccco3)[nH]n2)ccc2ccccc12 | i | 12.2* | i | i | i | 30.5%* | 31.0%* | i
CCC1(C)Cc2ccccc2-c2nc(NN)[nH]c(=O)c21 (stereo not given) | i | i | i | i | i | nt | nt | nt
N=C1/C(=C/c2cccn2Cc2ccc(F)cc2)C(=O)N=C2SC=CN12 | i | i | i | i | i | nt | i | 21.0%*
COc1ccc(CCNCC(O)Cn2c3ccccc3c3ccccc32)cc1OC (stereo not given) | i | 17.5* | i | i | i | 62.0%* | i | 14.5%*
Cc1ccc(C)c(NC(=O)CCC(=O)N2CCOc3ccccc32)c1 | i | i | i | i | i | nt | nt | nt
CC(C)n1c(O)c(N=NC(=O)Cn2ccc(C(F)(F)F)n2)c2ccccc21 | i | i | i | i | i | nt | nt | nt
Cc1cc(C)c(S(=O)(=O)Nc2cccc(S(=O)(=O)NC3=NCCC3)c2)c(C)c1 | i | 4.85* | i | i | i | i | i | i
Cc1c(NC(=S)N/N=C/c2ccc(Br)cc2)c(=O)n(-c2ccccc2)n1C | i | i | i | i | i | nt | nt | nt
CCOC(=O)C(=Cc1ccc(Br)cc1)C(=O)OCC | i | i | i | i | i | nt | nt | nt
Cc1cc(C(=O)Nc2sc(C)c(C)c2C#N)c(C)o1 | i | 7.46* | i | i | i | 12.0%* | i | 10.5%*
O=c1cc(O)c2c(=O)n(-c3ccccc3)c3c(c2o1)CCCCC3 | i | i | i | i | i | nt | nt | nt
CCOc1cc(/C=C2/C(=O)ON=C2C)ccc1OCc1ccccc1F | -7.02* | 9.38* | i | i | i | i | i | 94.5%*
COc1cc(C2(c3ccc(O)c(OC)c3)C(=O)N(C)c3ccc(Br)cc32)ccc1O | i | 5.71* | i | i | i | 12.0%* | i | i
O=[N+]([O-])c1ccc(-c2cn3c(n2)CCC3)cc1 | i | i | i | i | i | nt | nt | nt
COc1ccc(C2C(C#N)=C(N)Oc3cc(O)ccc32)cc1OC (stereo not given) | i | i | i | i | i | nt | i | i
O=C(NCc1nnc(SCC(=O)N2CCCC2)o1)c1c(F)cccc1F | i | i | i | i | i | nt | nt | nt
CCOCCCNC(=O)/C(C#N)=C/c1ccc(Cl)c([N+](=O)[O-])c1 | i | 10.7* | i | i | i | 34.5%* | i | i
Oc1ccc(-c2nc(-c3ccc(O)c(O)c3)cs2)cc1 | i | i | i | i | i | i | i | i
O=C(O)c1ccc(Nc2nc(-c3cc4ccccc4oc3=O)cs2)cc1O | i | 15.2* | nt | nt | nt | 40.0%* | i | 12.0%*
CC(=O)Nc1ccc(Nc2cc(C(C)C)nc3c(-c4ccccc4)c(C)nn23)cc1 | i | 7.2* | i | i | i | 41.0%* | 59.5%* | i
CCCCn1c(N)c(N(CC)C(=O)CN2C(=O)NC(C)(c3ccccc3)C2=O)c(=O)[nH]c1=O (stereo not given) | i | i | i | i | i | nt | nt | nt
Cc1ccc(Cl)cc1NC(=O)C(=O)N1CCCCC1 | i | i | i | i | i | nt | nt | nt
CCN(CC)S(=O)(=O)c1cccc(NC(=O)CC2CCCC2)c1 | i | i | i | i | i | nt | nt | nt
COc1ccc(CCNc2oc(Cc3cccc4ccccc34)nc2C#N)cc1OC | i | i | i | i | i | nt | nt | nt
CCCC(=O)OCCNc1cc(Sc2nc3ccccc3[nH]2)c2nonc2c1[N+](=O)[O-] | i | i | i | i | i | nt | i | 14.0%*
SMILES | RGS4 act | RGS4 block | MrgX1 agonist | MrgX1 antag | MrgX1 PAM | RGS4 inh valid | RGS4 uninduced | RGS4 inh ctr2
COc1cccc(O)c1CN1CCC(Oc2ccc(C(=O)NCc3ccccn3)cc2)CC1 | i | i | i | i | i | nt | nt | nt
Cc1cc2nc(CS)[nH]c2cc1C | i | 5.92* | i | i | i | 28.0%* | i | i
COc1ccc(C(=O)N(C)Cc2ccon2)cc1OC1CCN(C(C)C)CC1 | i | i | i | i | i | nt | nt | nt
O=[N+]([O-])c1cc(-c2csc(NC(CO)c3nc4ccccc4n3CCOCCO)n2)ccc1Cl (stereo not given) | i | 7.67* | i | i | i | 6.0%* | 39.5%* | i
COc1ccc(CCNC(=O)/C=C/c2ccc3ccccc3n2)cc1OC | i | 13.1* | i | i | i | 34.5%* | 31.5%* | i
Cc1ccc(C)c(OC(=O)CN2C(=O)c3ccccc3C2=O)c1 | i | i | i | i | i | nt | nt | nt
CC(/C=C/c1ccc(N(C)C)cc1)=N\N=C(/N)SC1CC(=O)N(c2ccc(C(=O)O)cc2)C1=O (stereo not given) | i | i | i | i | i | nt | nt | nt
O=C(N/N=C/c1ccc(-c2cccc([N+](=O)[O-])c2)o1)[C@H]1C[C@@H]1c1ccccc1 | i | 5.66* | i | i | i | i | i | i
C=CCn1cccc(C(=O)Nc2ccc(OCC)cc2)c1=O | i | i | i | i | i | nt | nt | nt
Cc1cccc(N2CCN(C(=O)c3cccc(N4C(=O)C5C6C=CC(C6)C5C4=O)c3)CC2C)c1 (stereo not given) | i | i | i | i | i | nt | nt | nt
Cn1c(SCC(=O)Nc2ccc3c(c2)oc2ccccc23)nnc1-c1ccccc1 | i | 5.13* | i | i | i | 7.5%* | i | i
C=CCNC(=S)NNc1nc2c(c(=O)[nH]1)C1(CCCCC1)Cc1ccccc1-2 | i | 10.7* | i | i | i | 34.0%* | i | i
Cc1ccc(NC(=O)CN2c3cccc4cccc(c34)S2(=O)=O)cc1S(=O)(=O)N1CCOCC1 | i | i | i | i | i | nt | nt | nt
O=C(Nc1nccs1)c1cncc(Br)c1 | i | i | i | i | i | nt | nt | nt
